In ChEMBL document CHEMBL2346615, “Design, synthesis, and molecular modelling of pyridazinone and phthalazinone derivatives as protein kinases inhibitors” (Bioorg Med Chem Lett, 2013):

Key:
[1] = biological target: Glycogen synthase kinase-3 (Sus scrofa, UniProt B2LUN4+I6LNT8); assay: Inhibition of pig brain GSK-3alpka/beta using YRRAAVPPSPSLSRHSSPHQSpEDEEE as substrate after 30 mins by scintillation counting analysis in presence of [gamma-33P]ATP
[2] = biological target: Cyclin-dependent kinase 5/CDK5 activator 1 (Homo sapiens, UniProt Q00535); assay: Inhibition of human recombinant CDK5/p25 after 30 mins by scintillation counting analysis in presence of [gamma-33P]ATP; type: protein-complex assay
[3] = biological target: Dual specificity tyrosine-phosphorylation-regulated kinase 1A (Rattus norvegicus, UniProt Q63470); assay: Inhibition of rat recombinant DYRK1A expressed in Escherichia coli using myelin basic protein as substrate after 30 mins by scintillation counting analysis in presence of [gamma-33P]ATP
[4] = biological target: T1, Casein kinase I isoform alpha (Sus scrofa, UniProt O19175); assay: Inhibition of pig brain CK1 using RRKHAAIGpSAYSITA as substrate after 30 mins by scintillation counting analysis in presence of [gamma-33P]ATP
T1 sequence (O19175 whole entry): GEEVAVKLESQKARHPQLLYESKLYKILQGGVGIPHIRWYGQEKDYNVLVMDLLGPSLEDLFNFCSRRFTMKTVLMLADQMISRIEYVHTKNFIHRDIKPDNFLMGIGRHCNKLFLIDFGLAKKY

[5] = system: HL-60; assay: Cytotoxicity against human HL60 cells after 48 hrs by MTT assay; type: functional, cell-based; conditions: HL-60, 48 h
Method in brief: (§1)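 Run in triplicate, with the mean reported; the IC50 for each cell line comes from non-linear regression with a 95% confidence interval.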

[6] = system: SF-295; assay: Cytotoxicity against human SF295 cells after 48 hrs by MTT assay; type: functional, cell-based; conditions: SF-295, 48 h; method in brief: as §1
[7] = system: HCT-116; assay: Cytotoxicity against human HCT116 cells after 48 hrs by MTT assay; type: functional, cell-based; conditions: HCT-116, 48 h; method in brief: as §1
[8] = system: OVCAR-8; assay: Cytotoxicity against human OVCAR8 cells after 48 hrs by MTT assay; type: functional, cell-based; conditions: OVCAR-8, 48 h; method in brief: as §1

Cyclin-dependent kinase 5/CDK5 activator 1, sequence (Q00535 whole entry): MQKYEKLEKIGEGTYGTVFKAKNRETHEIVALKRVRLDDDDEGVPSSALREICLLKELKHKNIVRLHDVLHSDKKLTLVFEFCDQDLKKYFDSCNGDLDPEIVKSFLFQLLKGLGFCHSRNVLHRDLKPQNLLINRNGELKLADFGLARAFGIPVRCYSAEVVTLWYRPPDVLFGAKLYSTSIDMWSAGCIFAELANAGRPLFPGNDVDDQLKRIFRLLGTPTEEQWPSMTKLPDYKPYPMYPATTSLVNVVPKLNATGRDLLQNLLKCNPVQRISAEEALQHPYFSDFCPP
Cyclin-dependent kinase 5/CDK5 activator 1, sequence (Q15078 whole entry, further chain): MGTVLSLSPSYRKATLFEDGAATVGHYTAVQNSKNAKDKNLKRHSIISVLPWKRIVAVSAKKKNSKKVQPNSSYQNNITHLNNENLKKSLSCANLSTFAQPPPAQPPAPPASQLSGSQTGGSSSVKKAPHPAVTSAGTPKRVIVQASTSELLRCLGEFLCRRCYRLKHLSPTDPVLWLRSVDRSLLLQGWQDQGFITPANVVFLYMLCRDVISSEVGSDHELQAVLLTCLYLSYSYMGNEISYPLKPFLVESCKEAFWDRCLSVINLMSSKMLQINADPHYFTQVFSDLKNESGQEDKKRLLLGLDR

Structure (SMILES) | IC50 [1] | IC50 [2] | IC50 [3] | IC50 [4] | IC50 [5] | IC50 [6] | IC50 [7] | IC50 [8]
O=C(Cc1ccccc1)Nc1n[nH]c(=O)c2ccccc12 | > 10 µM | > 10 µM | > 10 µM | > 10 µM |  |  |  | 
CCCNc1n[nH]c(=O)cc1-c1ccccc1 | > 10 µM | > 10 µM | > 10 µM | > 10 µM |  |  |  | 
O=c1[nH]nc(NCc2ccccc2)cc1-c1ccccc1 | > 10 µM | > 10 µM | > 10 µM | > 10 µM |  |  |  | 
CCCCCC(=O)N(C(=O)CCCCC)c1nnc(Cl)c2ccccc12 | > 10 µM | > 10 µM | > 10 µM | > 10 µM |  |  |  | 
O=c1[nH]nc(NCCN2CCCCC2)cc1-c1ccccc1 | > 10 µM | > 10 µM | > 10 µM | > 10 µM |  |  |  | 
CCCNc1n[nH]c(=O)c2ccccc12 | > 10 µM | > 10 µM | > 10 µM | > 10 µM |  |  |  | 
O=C(Cc1ccccc1)Nc1nnc(Cl)c2ccccc12 | > 10 µM | > 10 µM | > 10 µM | > 10 µM |  |  |  | 
CC(=O)Nc1n[nH]c(=O)cc1-c1ccccc1 | > 10 µM | > 10 µM | > 10 µM | > 10 µM |  |  |  | 
CN1CCC(Nc2cc(-c3ccccc3)c(=O)[nH]n2)CC1 | > 10 µM | > 10 µM | > 10 µM | > 10 µM |  |  |  | 
CCCNc1cc(-c2ccccc2)c(=O)[nH]n1 | > 10 µM | > 10 µM | > 10 µM | > 10 µM |  |  |  | 
O=c1[nH]nc(NCCN2CCCCC2)c2ccccc12 | > 10 µM | > 10 µM | > 10 µM | > 10 µM |  |  |  | 
O=C(Nc1cc(-c2ccccc2)c(Cl)nn1)c1ccccc1 | > 10 µM | > 10 µM | > 10 µM | > 10 µM |  |  |  | 
CC(C)C(=O)N(C(=O)C(C)C)c1n[nH]c(=O)c2ccccc12 | > 10 µM | > 10 µM | > 10 µM | > 10 µM |  |  |  | 
O=C(Nc1cc(-c2ccccc2)c(=O)[nH]n1)c1ccccc1 | > 10 µM | > 10 µM | > 10 µM | > 10 µM |  |  |  | 
O=c1cc(-c2ccccc2)c(NCCN2CCCCC2)n[nH]1 | > 10 µM | > 10 µM | > 10 µM | > 10 µM |  |  |  | 
CC(=O)N(C(C)=O)c1n[nH]c(=O)c2ccccc12 | > 10 µM | > 10 µM | > 10 µM | > 10 µM |  |  |  | 
Nc1n[nH]c(=O)cc1-c1ccccc1 | > 10 µM | > 10 µM | > 10 µM | > 10 µM |  |  |  | 
O=C(Cc1ccccc1)N(C(=O)Cc1ccccc1)c1nnc(Cl)c2ccccc12 | > 10 µM | > 10 µM | > 10 µM | > 10 µM |  |  |  | 
O=c1cc(-c2ccccc2)c(NCc2ccccc2)n[nH]1 | > 10 µM | > 10 µM | > 10 µM | > 10 µM |  |  |  | 
O=C(Nc1n[nH]c(=O)c2ccccc12)c1ccccc1 | > 10 µM | > 10 µM | > 10 µM | > 10 µM |  |  |  | 
CC(=O)Nc1n[nH]c(=O)c2ccccc12 | > 10 µM | > 10 µM | > 10 µM | > 10 µM |  |  |  | 
Nc1cc(-c2ccccc2)c(=O)[nH]n1 | 8.1 µM | > 10 µM | 6 µM | > 10 µM | 3.64 µM | 5.71 µM | 4.4 µM | 4.86 µM
Nc1n[nH]c(=O)c2ccccc12 | > 10 µM | > 10 µM | 4.1 µM | > 10 µM | 8.87 µM | 6.06 µM | 12.7 µM | 11.8 µM
CC(C)C(=O)Nc1n[nH]c(=O)c2ccccc12 | > 10 µM | > 10 µM | > 10 µM | > 10 µM |  |  |  | 
CC(=O)Nc1cc(-c2ccccc2)c(=O)[nH]n1 | 2.2 µM | > 10 µM | 10 µM | > 10 µM | 11.6 µM | 7.66 µM | 15.4 µM | 14 µM
